# Source: PubChem BioAssay
# Calls of active or inactive are those of the source. Cut-off read from the data, not from the text of the source, unless noted: active = inhibition above about 30%; inactive = the rest. Peptide text beside a SMILES is read from it. * marks the point of attachment. Boc = CC(C)(C)OC(=O)*
# How the values were obtained:
# [1] = HUVEC growth inhibition – cell-based, human, primary screen (AID 575;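 active = viability at or below 30% in both replicate assays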;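 note: 100% = median of untreated cell wells with 0.1% DMSO on each plate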); settings: HUVEC proliferation, CellTiter-Glo luminescence, 72 h; at 10 µM; stronger effect = lower value
# In short: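 Timing: 72 h treatment at 37 °C; material: HUVEC primary cells; technique: CellTiter-Glo luminescence measuring cellular ATP; controls: vehicle and MePR control wells; measure: percent of median DMSO-control luminescence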
# [2] = growth inhibitors of H69AR lung tumor, primary screen, human, duplicate replicates (AID 580;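 active = viability at or under a set limit in both replicates, limit being median viability minus 3 SD, cut at about 48% in these data, passing the limit was not always enough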;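 note: 100% = mean luminescence of untreated wells and 0% = no signal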); settings: H69AR lung tumor cells viability, ATP luminescence, 72 h; at 10 µM; stronger effect = lower value
# [3] = reversal of MRP1-mediated doxorubicin resistance, pilot screen, H69AR cells, doxorubicin co-treatment (AID 601;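 active = viability loss from added drug above about 55%, and viability with drug at most 40%, in both replicates, limit read from the data, passing the limit was not always enough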); settings: CellTiter-Glo, 72 h, at 10 µM; for differential viability (reversal): stronger effect = higher value
# [4] = 384-well plate pilot, post-Golgi transport modulator project, inhibition of yeast transport mutant growth (AID 636; in the data active = inhibition above about 31%); settings: absorbance 615 nm, about 18 h, stronger effect = higher value
# [5] = growth suppression of yeast trafficking mutant, preliminary HTS, modulators of trafficking downstream of Golgi apparatus project, 1536-format plate, OD 615 nm (AID 637); settings: yeast transport mutant growth, absorbance 615 nm, 18 h; stronger effect = higher value
# [6] = H69AR cells + 2 uM doxorubicin, measured here: viability with 2 uM doxorubicin, stronger effect = lower value
# [7] = H69AR cells, compound alone cytotoxicity
Structure (SMILES),viability [1],viability [2],differential viability (reversal) ([3]; H69AR cells + 2 uM doxorubicin),"viability [3, 6]","viability [3, 7]",inhibition [4],inhibition [5]
O=C(NC1CC2CCC1C2)c1ccc(CN2CCOCC2)cc1 (stereo not given),99.9% (inactive),96.9% (inactive),2.98% (inactive),93.9%,96.9%,-2.89% (inactive),-2.7% (inactive)
COC(=O)C1(C(=O)OC)Sc2ccccc2C1=O,87.2% (inactive),101% (inactive),10.6% (inactive),90.8%,101%,-3.9% (inactive),3.33% (inactive)
CCC(=O)n1nc(-c2ccco2)nc1N,113% (inactive),110% (inactive),11.3% (inactive),98.2%,110%,0.53% (inactive),5.4% (inactive)
CC(NS(=O)(=O)c1ccc(OCC(=O)N2CCOCC2)c(Cl)c1)c1ccccc1 (stereo not given),94.9% (inactive),94.7% (inactive),0.355% (inactive),94.4%,94.7%,-6.53% (inactive),4.76% (inactive)
COc1ccc(C)cc1-n1nnnc1SCC(=O)NC(=O)NCc1ccco1,90.9% (inactive),87.3% (inactive),9.23% (inactive),78.1%,87.3%,-1.69% (inactive),3.17% (inactive)
S=c1nc(C2CC2)[nH]c2ccccc12,78.3% (inactive),94% (inactive),5.99% (inactive),88%,94%,-0.92% (inactive),0.63% (inactive)
Nc1nc(Nc2ccc(Cl)cc2Cl)nc(C(F)(F)F)n1,73.9% (inactive),89.8% (inactive),11.7% (inactive),78%,89.8%,-5.6% (inactive),11.3% (inactive)
Cc1cccc(NC(=O)c2oc3c(c2C)C(=O)CC(C)(C)C3)n1,106% (inactive),92.3% (inactive),9.28% (inactive),83%,92.3%,-6.27% (inactive),-3.49% (inactive)
COc1ccccc1NS(=O)(=O)c1ccc(NC(=O)c2nc3ncccn3n2)cc1,94.7% (inactive),96.3% (inactive),11.2% (inactive),85.1%,96.3%,-1.17% (inactive),7.3% (inactive)
CCn1c(SCC(=O)NCCc2ccc(Cl)cc2)nnc1-c1cccs1,87.7% (inactive),98.9% (inactive),4.62% (inactive),94.3%,98.9%,4.03% (inactive),3.17% (inactive)
Cn1nc(-c2ccc(C(=O)N3CCN(c4ccccc4)CC3)cc2)c2ccccc2c1=O,71.2% (inactive),92.4% (inactive),3.5% (inactive),88.9%,92.4%,0.26% (inactive),27.3% (inactive)
COc1ccc(CCNC(=O)C2CCCN(c3nn4c(=O)cc(C)nc4s3)C2)cc1OC (stereo not given),78.6% (inactive),86.4% (inactive),-4.58% (inactive),91%,86.4%,-6.8% (inactive),3.65% (inactive)
CSc1n[nH]c(NCc2ccccc2)n1,96.5% (inactive),96.8% (inactive),0.755% (inactive),96.1%,96.8%,-5.13% (inactive),1.43% (inactive)
Cc1cc(N2C(=O)C(O)=C(C(=O)c3ccc(C)o3)C2c2cccs2)no1 (stereo not given),64.2% (inactive),79.9% (inactive),-4.59% (inactive),84.5%,79.9%,-2.13% (inactive),-6.03% (inactive)
O=C(NCCN1CCCC1)C1COc2ccccc2O1 (stereo not given),105% (inactive),95.7% (inactive),1.77% (inactive),93.9%,95.7%,-7.14% (inactive),-3.02% (inactive)
CC1(C)CC(=O)c2cc(OCC(=O)N3CCN(c4ccccc4F)CC3)ccc2O1,99.1% (inactive),91.8% (inactive),2.9% (inactive),88.9%,91.8%,-0.13% (inactive),2.06% (inactive)
CCNc1ccc2c(Cl)cc(=O)oc2c1,68.2% (inactive),79.8% (inactive),5.29% (inactive),74.5%,79.8%,-5.73% (inactive),-1.59% (inactive)
CC(C)NC(=O)NC(=O)COc1cccc2c1OC(C)(C)C2,97.1% (inactive),105% (inactive),16.9% (inactive),87.9%,105%,-3.38% (inactive),0.79% (inactive)
Cc1ccc(C)c(SCC(=O)Nc2nnc(-c3ccccc3)o2)c1,48.4% (inactive),74.9% (inactive),-0.675% (inactive),75.6%,74.9%,-3.64% (inactive),-1.27% (inactive)
COC(=O)CN(c1ccc2c(c1)OCO2)S(C)(=O)=O,102% (inactive),110% (inactive),12.5% (inactive),97.9%,110%,-2.63% (inactive),6.67% (inactive)

Structure (SMILES),viability [1],viability [2],differential viability (reversal) ([3]; H69AR cells + 2 uM doxorubicin),"viability [3, 6]","viability [3, 7]",inhibition [4],inhibition [5]
Cc1ccc(S(=O)(=O)NCCc2ccncc2)cc1,95.4% (inactive),110% (inactive),10.4% (inactive),100%,110%,-2.47% (inactive),-0.16% (inactive)
O=C(Cn1cnc2sc(-c3ccccc3)cc2c1=O)N1CCOCC1,116% (inactive),97% (inactive),3.61% (inactive),93.4%,97%,-1.58% (inactive),1.75% (inactive)
Cc1ccc(S(=O)(=O)N(C)CC(=O)NC2CCCC2)cc1,118% (inactive),102% (inactive),17.5% (inactive),84.9%,102%,-2.63% (inactive),0.95% (inactive)
CC(C)(C)OC(=O)N1CCCC1C(=O)N1CCCC1C(=O)N1CCCC1C(=O)O (stereo not drawn) (Boc-Pro-Pro-Pro-OH; configuration not given here),101% (inactive),97.9% (inactive),3.05% (inactive),94.8%,97.9%,-5.06% (inactive),-0.95% (inactive)
Cc1csc(NC(=O)c2cccc(S(=O)(=O)N3CCCCC3)c2)n1,70.6% (inactive),87.5% (inactive),-3.96% (inactive),91.5%,87.5%,-3.51% (inactive),-9.05% (inactive)
CCN(CC)CCCN1C(=O)C(=O)/C(=C(/O)c2ccc(C)cc2)C1c1ccccn1 (stereo not given),98.7% (inactive),91.8% (inactive),-1.81% (inactive),93.6%,91.8%,6.4% (inactive),-4.44% (inactive)
O=C1CC(Sc2nnc(-c3ccccc3)o2)C(=O)N1c1ccccc1 (stereo not given),96.3% (inactive),2.27% (active),-6.77% (inactive),9.04%,2.27%,-6.13% (inactive),-1.11% (inactive)
O=C(NC1CCCCC1)C(c1ccc(Cl)cc1)N(C(=O)c1cnccn1)c1ccc2c(c1)OCO2 (stereo not given),80.4% (inactive),80.2% (inactive),4.39% (inactive),75.8%,80.2%,-5.47% (inactive),-5.71% (inactive)
CCCCCCNC(=O)c1c(N)n(/N=C/c2ccco2)c2nc3ccccc3nc12,53.7% (inactive),78.4% (inactive),-0.96% (inactive),79.4%,78.4%,-4.4% (inactive),-0.16% (inactive)
Cc1ccc(C(=O)Nc2ccc3c(c2)OCO3)o1,83% (inactive),69.6% (inactive),-5.72% (inactive),75.3%,69.6%,-2.6% (inactive),-3.81% (inactive)
Cc1ccc(-c2ccc(/C=N/n3cnnc3)o2)cc1Cl,87.2% (inactive),101% (inactive),4.54% (inactive),96.3%,101%,-2.08% (inactive),86.2% (active)
CCOc1ncccc1C(=O)Nc1ccc2c(C)cc(=O)oc2c1,84.1% (inactive),93.5% (inactive),1.12% (inactive),92.4%,93.5%,-3.77% (inactive),6.51% (inactive)
O=C(c1nc2n(n1)C(c1ccc(Cl)cc1)C=C(c1ccccc1)N2)N1CCOCC1 (stereo not given),96.9% (inactive),91.9% (inactive),-6.89% (inactive),98.8%,91.9%,-1.18% (inactive),-1.9% (inactive)
O=C(CN1C(=O)COc2ccccc21)NCCCN1CCc2ccccc2C1,83.2% (inactive),94.8% (inactive),11.6% (inactive),83.2%,94.8%,-1.69% (inactive),9.05% (inactive)
CCOC(=O)C1CCN(C(=O)CN(Cc2ccccc2)S(C)(=O)=O)CC1,112% (inactive),92.1% (inactive),-1.19% (inactive),93.3%,92.1%,-6.4% (inactive),2.7% (inactive)
Cc1cc(NCCCn2ccnc2)n2c(nc3ccccc32)c1C#N,94% (inactive),100% (inactive),7.14% (inactive),93.3%,100%,4.29% (inactive),6.51% (inactive)
CC1Cc2ccccc2N1C(=O)Cc1cccs1 (stereo not given),84.8% (inactive),108% (inactive),16.1% (inactive),92.3%,108%,-1.71% (inactive),2.06% (inactive)
C=CCNc1oc(-c2cccc3ccccc23)nc1C#N,92.5% (inactive),84.8% (inactive),0.75% (inactive),84.1%,84.8%,-5.47% (inactive),-0.95% (inactive)
COC(=O)CN1C(=O)C2(C(C#N)=C(N)Oc3c2c(C)nn3-c2ccccc2)c2ccccc21 (stereo not given),69.8% (inactive),67.8% (inactive),-5.54% (inactive),73.3%,67.8%,-6.32% (inactive),-1.43% (inactive)
CCCc1n[nH]c2c1/C(=N/O)CC(c1ccccc1)C2 (stereo not given),49.5% (inactive),66.1% (inactive),-14.4% (inactive),80.6%,66.1%,-2.34% (inactive),2.86% (inactive)
